We go through seven compounds from ChEMBL document CHEMBL1137367, “Design, synthesis, and preliminary evaluation of doxazolidine carbamates as prodrugs activated by carboxylesterases” (J Med Chem, 2006).

In series [1] the test system is MCF7. The series can be described thus: Growth inhibition of MCF7 cells by crystal violet assay after 24 hrs. As to conditions: Homo sapiens, MCF7, 24 h. In kind it is functional, cell-based. The procedure, abridged:
(§1)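 Cancer lines were grown in RPMI 1640 with 10% FCS and 1% pen-strep and seeded at 1000 cells/well overnight. Drug was given in serum-free medium for 3 or 24 h, then fresh complete medium until controls reached ~80% confluence (3-5 days). Cells were fixed with glutaraldehyde and stained with crystal violet, solubilised in 70% ethanol and read at 588 nm. IC50 is log molar, with six replicates per concentration and ≥2 experiments.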

Series [2] relates to NCI/ADR-RES. Nature of the series: Growth inhibition of MCF7/Adr cells by crystal violet assay after 24 hrs. The class given is functional, cell-based. As to conditions: Homo sapiens. The procedure, abridged: as §1
Series [3] relates to SK-HEP1. Nature of the series: Growth inhibition of SK-HEP-1 cells by crystal violet assay after 24 hrs. The class given is functional, cell-based. As to conditions: Homo sapiens, SK-HEP1, 24 h. The method, boiled down:
as §1

In series [4] the test system is HepG2. Nature of the series: Growth inhibition of HepG2 cells by crystal violet assay after 24 hrs. In kind it is functional, cell-based. As to conditions: Homo sapiens, HepG2, 24 h. The method, boiled down:
as §1

Series [5] relates to Vero. Nature of the series: Cytotoxicity against Vero cells by MTT assay after 24 hrs. The class given is functional, cell-based. Particulars: Chlorocebus sabaeus. The procedure, abridged: (§2)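 Vero cells were grown in DMEM with 10% FCS and 1% pen-strep at 37 °C in 5% CO2. They were seeded at 1000 cells/well and left overnight to adhere. Drug was given in serum-free medium for 3 or 24 h, then replaced with fresh complete medium until untreated wells reached ~80% confluence (3-5 days). MTT was read at 554 nm and IC50 given as log molar. Each concentration was run in six wells, each experiment at least twice.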

In the next series the test system is SHP77. Nature of the series: Growth inhibition of SHP77 cells by crystal violet assay after 24 hrs. The class given is functional, cell-based. As to conditions: Homo sapiens, SHP77, 24 h. The procedure, abridged:
as §1

The test system of a further series is DU-145. Nature of the series: Growth inhibition of DU145 cells by crystal violet assay after 24 hrs. The class given is functional, cell-based. Particulars: Homo sapiens, DU-145, 24 h. The procedure, abridged: as §1
For series [6], the system named is H9c2. The series can be described thus: Growth inhibition of H9c2(2-1) cells by crystal violet assay after 24 hrs. As to conditions: Rattus norvegicus, H9c2, 24 h.
The test system of series [7] is MCF7. The series can be described thus: Growth inhibition of MCF7 cells by crystal violet assay after 3 hrs. In kind it is functional, cell-based. As to conditions: Homo sapiens, MCF7, 3 h. The method, boiled down:
(§3)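 Cells were seeded at 1000/well and left to adhere overnight at 37 °C in 5% CO2. They were then exposed for 3 h to a range of drug concentrations in serum-free RPMI 1640. Medium was replaced with fresh RPMI containing 10% fetal calf serum and 1% pen-strep, and cells were grown until untreated controls reached ~80% confluence (3-5 days). Cells were fixed with glutaraldehyde, stained with crystal violet, and the dye was solubilised in 70% ethanol before reading OD at 588 nm. IC50 is given as log molar. Each concentration was run six-fold, and each experiment at least twice.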

For series [8], the system named is NCI/ADR-RES. The series can be described thus: Growth inhibition of MCF7/Adr cells by crystal violet assay after 3 hrs. As to conditions: Homo sapiens. In kind it is functional, cell-based. The procedure, abridged: as §1
For series [9], the system named is SK-HEP1. The series can be described thus: Growth inhibition of SK-HEP-1 cells by crystal violet assay after 3 hrs. As to conditions: Homo sapiens, SK-HEP1, 3 h. In kind it is functional, cell-based. The procedure, abridged:
as §1

The subject of series [10] is HepG2. The series can be described thus: Growth inhibition of HepG2 cells by crystal violet assay after 3 hrs. As to conditions: Homo sapiens, HepG2, 3 h. In kind it is functional, cell-based. The method, boiled down: as §3
For series [11], the system named is H9c2. Nature of the series: Growth inhibition of rat H9c2(2-1) cells by MTT assay after 3 hrs. In kind it is functional, cell-based. As to conditions: H9c2, 3 h. The method, boiled down: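 Rat cardiomyocytes were kept in DMEM with 10% FCS and pen-strep and seeded at 500 cells/well overnight. They got serum-free drug medium for 3 h, then fresh complete medium until controls reached ~80% confluence (3-5 days). Read-out was MTT optical density at 554 nm, with IC50 as log molar concentration. There were six replicates per concentration and at least two experiments.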
On the technique in general: Tetrazolium assays rely on reduction of a dye to a coloured formazan, in cell work by metabolically active cells.

For series [12], the system named is Vero. Nature of the series: Cytotoxicity against Vero cells by MTT assay after 3 hrs. As to conditions: Chlorocebus sabaeus. In kind it is functional, cell-based. The procedure, abridged: as §2
For series [13], the system named is SK-HEP1. Nature of the series: Decrease in drug uptake in SK-HEP-1 cells by flow cytometry at 0.5 uM in presence of 10% fetal bovine serum. Also on record: scale not given: the % may be the effect or the level left. The class given is functional, Homo sapiens. The procedure, abridged:
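SK-HEP-1 cells at 200,000 per well were attached overnight. They were then exposed at 37 °C to 0.5 μM drug (final) in RPMI with 10% fetal bovine serum or without serum. Cells were trypsinized at 0.5, 1, 1.5, 2 and 3 h and Dox fluorophore measured by flow cytometry. Mean fluorescence was divided by untreated control to give relative fluorescence.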
For orientation: Flow cytometry measures light scatter and fluorescence of single cells or particles in a stream.

Series [14] is described as follows: Stability in buffer at pH 7.4 after 24 hrs. Particulars: pH 7.4, 24 h. In kind it is physicochemical. The procedure, abridged: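 The compound was held in pH 7.4 buffer, without cells or growth medium, for 24 h at ambient temperature. Hydrolysis was followed by HPLC.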

For the compound `CCCCOC(=O)Nc1ccc(COC(=O)N2CO[C@@H]3[C@H](C)O[C@@H](O[C@H]4C[C@](O)(C(=O)CO)Cc5c(O)c6c(c(O)c54)C(=O)c4c(OC)cccc4C6=O)C[C@@H]32)cc1`, the IC50 (in general, the concentration that gives 50% inhibition) in the series with MCF7 [1] was 79400 nM; in the series on NCI/ADR-RES [2], 1260 nM; with SK-HEP1 [3] it was 1580 nM; in the series with HepG2 [4], 20 nM; in the series on Vero [5], 794 nM; in the series with SHP77 it was 79.4 nM. Moreover, the IC50 is 501 nM in the series with DU-145 and 63.1 nM with H9c2 [6].
With `CCCCOC(=O)N1CO[C@@H]2[C@H](C)O[C@@H](O[C@H]3C[C@](O)(C(=O)CO)Cc4c(O)c5c(c(O)c43)C(=O)c3c(OC)cccc3C5=O)C[C@@H]21`, the IC50 with MCF7 [1] was 794 nM; with NCI/ADR-RES [2] it was 631 nM; in the series with SK-HEP1 [3], 398 nM; in the series with HepG2 [4] it was 200 nM; in the series with Vero [5] it was 501 nM; with SHP77 it was 251 nM. Further, the half-inhibitory concentration (IC50) with DU-145 was 398 nM; with H9c2 [6], 1580 nM.
For `CCCCCOC(=O)Nc1ccc(COC(=O)N2CO[C@@H]3[C@H](C)O[C@@H](O[C@H]4C[C@](O)(C(=O)CO)Cc5c(O)c6c(c(O)c54)C(=O)c4c(OC)cccc4C6=O)C[C@@H]32)cc1`, the IC50 in the series on MCF7 [1] was 2510 nM; with NCI/ADR-RES [2] it was 316 nM; in the series on SK-HEP1 [3], 1000 nM; with HepG2 [4] it was 50.1 nM; in the series with Vero [5], 1000 nM; with SHP77, 50.1 nM. The results for the IC50 in the series with DU-145 and in the series with H9c2 [6] were 200 nM and 631 nM, respectively.
For `COc1cccc2c1C(=O)c1c(O)c3c(c(O)c1C2=O)C[C@@](O)(C(=O)CO)C[C@@H]3O[C@H]1C[C@@H]2NCO[C@@H]2[C@H](C)O1` [DOXAZOLIDINE], the concentration for half-maximal inhibition (IC50) is 3.16 nM with MCF7 [7]; 3.16 nM with NCI/ADR-RES [8]; 3.98 nM in the series with SK-HEP1 [9]; 10 nM with HepG2 [10]; 31.6 nM with H9c2 [11]; 6.31 nM in the series with Vero [12]. For the same compound, the IC50 in the series with Vero [5] was 7.94 nM.
For the compound `CCOC(=O)N1CO[C@@H]2[C@H](C)O[C@@H](O[C@H]3C[C@](O)(C(=O)CO)Cc4c(O)c5c(c(O)c43)C(=O)c3c(OC)cccc3C5=O)C[C@@H]21`, the 50% inhibitory concentration (IC50) with MCF7 [7] is greater than 1000 nM; in the series with NCI/ADR-RES [8] it was 5010 nM; in the series with MCF7 [1], less than 1000 nM; with NCI/ADR-RES [2], greater than 10000 nM; in the series on SK-HEP1 [9], greater than 1000 nM; with SK-HEP1 [3] it was greater than 1000 nM. For the same compound, the IC50 in the series on HepG2 [10] was greater than 1000 nM; with HepG2 [4] it was greater than 1000 nM; with H9c2 [11] it was 1580 nM.
As for `COc1cccc2c1C(=O)c1c(O)c3c(c(O)c1C2=O)C[C@@](O)(C(=O)CO)C[C@@H]3O[C@H]1C[C@H](N)[C@H](O)[C@H](C)O1` [DOXORUBICIN], the half-maximal inhibitory concentration (IC50) was 316 nM in the series with MCF7 [7]; 6310 nM in the series with NCI/ADR-RES [8]; 12.6 nM in the series with MCF7 [1]; 2510 nM in the series on NCI/ADR-RES [2]; 100 nM in the series on SK-HEP1 [9]; 50.1 nM in the series with SK-HEP1 [3]. The half-inhibitory concentration (IC50) is 200 nM in the series with HepG2 [10]; 31.6 nM in the series on HepG2 [4]; 31.6 nM with H9c2 [11]; 1000 nM in the series on Vero [12]; 501 nM in the series with Vero [5]; 126 nM in the series on SHP77. The figures for the IC50 in the series on DU-145 and in the series with H9c2 [6] were 31.6 nM and 20 nM, respectively.
As to `CCCCCOC(=O)N1CO[C@@H]2[C@H](C)O[C@@H](O[C@H]3C[C@](O)(C(=O)CO)Cc4c(O)c5c(c(O)c43)C(=O)c3c(OC)cccc3C5=O)C[C@@H]21`, the IC50 is greater than 1000 nM in the series on MCF7 [7]; 794 nM in the series with MCF7 [1]; 1000 nM in the series with NCI/ADR-RES [2]; greater than 1000 nM in the series with SK-HEP1 [9]; 200 nM with SK-HEP1 [3]; greater than 1000 nM with HepG2 [10]. The half-maximal inhibitory concentration (IC50) is 316 nM in the series with HepG2 [4]; 3980 nM with Vero [12]; 5010 nM in the series with Vero [5]; 501 nM in the series on SHP77; 1000 nM in the series with DU-145; 251 nM in the series on H9c2 [6]. In addition, the Activity in the series on SK-HEP1 [13] came to 25%. Further, in series [14], the Stability result is given as “Stable”.
